# Source: PubChem BioAssay
# An excerpt weighted towards active compounds, which were near 3.7% of everything screened.
# hERG protect: hERG (human) protection from proarrhythmic block; Q12809; CHO-hERG, FluxOR thallium flux, dofetilide IC70 present; activation (rescue from dofetilide block), less the hit threshold, % at 10 µM; 310,000 compounds, 0.51% hits;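 active means activation above the mean of controls blocked by dofetilide plus 5 SD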;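 further: thallium influx through hERG after potassium depolarization seen as dye fluorescence rise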
# Target sequence (Q12809 whole entry, looked up): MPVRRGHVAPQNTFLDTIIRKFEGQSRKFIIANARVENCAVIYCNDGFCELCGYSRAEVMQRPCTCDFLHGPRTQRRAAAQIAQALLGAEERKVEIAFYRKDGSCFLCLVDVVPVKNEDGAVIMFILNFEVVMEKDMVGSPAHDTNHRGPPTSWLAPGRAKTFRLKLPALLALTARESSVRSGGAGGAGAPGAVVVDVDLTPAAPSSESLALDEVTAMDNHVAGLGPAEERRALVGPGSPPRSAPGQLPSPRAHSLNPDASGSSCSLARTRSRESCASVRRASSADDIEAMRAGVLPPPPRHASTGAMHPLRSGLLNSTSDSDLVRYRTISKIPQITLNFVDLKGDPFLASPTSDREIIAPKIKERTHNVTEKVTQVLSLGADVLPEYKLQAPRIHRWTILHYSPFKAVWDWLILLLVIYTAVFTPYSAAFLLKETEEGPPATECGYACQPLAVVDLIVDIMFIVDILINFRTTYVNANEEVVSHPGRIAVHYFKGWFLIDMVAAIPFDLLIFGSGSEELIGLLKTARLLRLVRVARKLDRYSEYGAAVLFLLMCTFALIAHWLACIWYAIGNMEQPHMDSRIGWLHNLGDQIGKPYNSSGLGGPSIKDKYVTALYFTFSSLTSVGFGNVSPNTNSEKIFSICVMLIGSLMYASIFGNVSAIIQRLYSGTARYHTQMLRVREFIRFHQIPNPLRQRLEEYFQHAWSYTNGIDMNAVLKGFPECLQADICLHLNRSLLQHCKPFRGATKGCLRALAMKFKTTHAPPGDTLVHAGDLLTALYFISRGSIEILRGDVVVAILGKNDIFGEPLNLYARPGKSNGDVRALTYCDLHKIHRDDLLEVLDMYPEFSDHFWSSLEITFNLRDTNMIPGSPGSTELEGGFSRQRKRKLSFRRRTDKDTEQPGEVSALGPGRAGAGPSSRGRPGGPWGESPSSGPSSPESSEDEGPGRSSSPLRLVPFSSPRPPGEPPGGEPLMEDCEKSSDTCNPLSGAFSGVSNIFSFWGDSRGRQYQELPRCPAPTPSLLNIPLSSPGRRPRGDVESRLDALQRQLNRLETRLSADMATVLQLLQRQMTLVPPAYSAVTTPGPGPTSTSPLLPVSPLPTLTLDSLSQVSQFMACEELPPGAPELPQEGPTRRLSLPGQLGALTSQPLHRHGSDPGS
# KCNK3 inh: human KCNK3 channel inhibition, primary screen; O14649; CHO-KCNK3 thallium flux, FluxOR fluorescence; stronger effect = lower value; B-score at 10 µM; 340,000 compounds, 0.84% hits; AID 602410;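 active means B-score under library mean minus 4 SD, starting fluorescence ratio at most library mean plus 5 SD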;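 further: more negative B-score means stronger inhibition of thallium flux through KCNK3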
# KCNQ1 act: human KCNQ1 channel potentiation or activation; B-score at 10 µM; AID 2648; 310,000 compounds, 0.35% hits; CHO-K1 KCNQ1, thallium flux FluxOR fluorescence; stronger effect = higher value;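 active means fluorescence ratio B-score, a plate-corrected score, at least three library SD, with initial intensity B-score within 5 SD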
#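 Assay system: CHO-K1 cells stably expressing KCNQ1; Medium: assay buffer with matched DMSO; Also added: K+/Tl+ depolarizing stimulus; Dosing: single dose; Timing: dye 90 min, compound 20 min, room temperature; Measured by: kinetic FluxOR thallium fluorescence, 10-s 1-Hz baseline, 110-s post-stimulus read; Read-out: peak-minus-minimum fluorescence over initial fluorescence, negative-control normalized, B-scored.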
# KCNK9 block: human KCNK9 channel inhibition. 310,000 compounds, 1.2% hits. B-score at 10 µM. HEK293 KCNK9, FluxOR thallium flux fluorescence; stronger effect = lower value;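 active means ratio B-score over 3 SD below the library mean, with starting fluorescence within 5 SD of its mean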;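 further: negative B-score means less thallium flux so channel inhibition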
# KCNQ1 block: blocks the human KCNQ1 potassium channel. B-score at 10 µM. CHO-K1 KCNQ1, FluxOR thallium flux fluorescence; stronger effect = higher value. 310,000 compounds, 1.3% hits. P51787. AID 2642;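 active means compounds whose thallium flux B-score, printed positive for inhibition, exceeds three library SD while starting fluorescence stays within three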;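 further: channel opened by potassium depolarization with thallium stimulus after 20 min compound exposure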
# Kir21 block: inhibitors of mouse Kir2.1 inward-rectifier potassium channel; P35561; HEK293-Kir2.1, FluxOR thallium flux fluorescence; stronger effect = lower value; B-score at 10 µM; 310,000 compounds, 0.85% hits;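 active means fluorescence ratio B-score at or below minus 3 SD of library scores, with starting-brightness B-score within 2 SD, cut at about -4.2 in these data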;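 further: channel flux triggered by added potassium and thallium sulfate stimulus; B-score of peak minus minimum fluorescence over baseline after thallium stimulus; more negative B-score means stronger Kir2.1 block with less thallium influx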
# KCNQ1 block val: confirmation of human KCNQ1 potassium channel inhibitors. shares compounds with KCNQ1 block. KCNQ1 cell line, FluxOR thallium flux fluorescence. inhibition, % at 10 µM. 1,600 compounds, 93% hits;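 active means primary screen active, with duplicate mean exceeding buffer control mean plus 3 SD of buffer wells, cut at about 28% in these data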;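 further: 0% = buffer control ratio and 100% = XE991 inhibitor control ratio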
# CHO KCNQ1 ctr: activity in parental CHO cells lacking KCNQ1. shares compounds with KCNQ1 block. parental CHO-K1, FluxOR thallium flux fluorescence ratio; stronger effect = lower value; zero means no signal rise above baseline. fluorescence ratio (Tl flux) at 10 µM. 1,600 compounds, 21% hits;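 active means mean of duplicate thallium-flux fluorescence ratios in parental host cells more than 5 SD below the buffer control mean, cut at about 0.38 in these data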;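 further: ratio is peak minus minimum fluorescence divided by baseline fluorescence; actives read low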
# KCNQ1 APC inh: human KCNQ1 inhibition validated by electrophysiology. calls only at 10 µM. KCNQ1-CHO cells, automated patch clamp current. 490 compounds, 20% hits. shares compounds with KCNQ1 block;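 active means KCNQ1 current drop exceeding 3 SD of negative control wells, seen in both duplicate runs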;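 further: steady state current during a 2 s step from -80 to +40 mV; negative values mean current inhibition and positive values mean potentiation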
# KCNQ2 spec: rat KCNQ2 inhibition in KCNQ1 inhibitor specificity screen; inhibition, % at 10 µM; shares compounds with KCNQ1 block; 1,600 compounds, 71% hits; KCNQ2 cells, FluxOR thallium flux fluorescence;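 active means mean percent inhibition of the KCNQ2 thallium signal more than 5 SD above the buffer-only control wells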;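 further: KCNQ2 expressed in CHO cells; 0% = buffer control wells and 100% = XE-991 inhibitor control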
# KCNQ1-KCNE1 inh: human KCNQ1/KCNE1 inhibition in KCNQ1 specificity screen; shares compounds with KCNQ1 block; 1,600 compounds, 77% hits; inhibition, % at 10 µM; KCNQ1/KCNE1 cells, FluxOR thallium flux fluorescence;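 active means mean percent inhibition of duplicate wells above the buffer-only control mean plus 3 SD of those controls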;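 further: 0% = buffer only wells and 100% = XE-991 inhibitor control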
# Active calls of the source: *; i = inactive; / = no result given; + = active, no number.
SMILES,hERG protect,KCNK3 inh,KCNQ1 act,KCNK9 block,KCNQ1 block,Kir21 block,KCNQ1 block val,CHO KCNQ1 ctr,KCNQ2 spec,KCNQ1-KCNE1 inh,others
COC(=O)c1cccc(Cn2c(Cl)c(/C=N/NC(=O)c3ccco3)sc2=O)c1,-9.1,i,i,i,i,-1.2,/,/,/,/,
COc1ccc(C(NC(=O)C2CCCCC2)c2c(O)ccc3ccccc23)cc1 (stereo unspecified),-4.5,i,i,i,7*,1.16,81.5*,0.426,88.7%*,92.0%*,
CC1CN(C(=O)c2cc3cc(Br)ccc3[nH]2)CC(C)O1 (stereo unspecified),-3.5,i,i,i,i,0.02,/,/,/,/,
O=C(/C=C/c1ccc(Cl)cc1Cl)c1nc2ccccc2[nH]1,-13.1,i,i,i,i,0.85,/,/,/,/,
Cc1sc(NC(=O)C2CSC3(C)CCC(=O)N23)nc1-c1ccccc1 (stereo unspecified),-9.7,i,i,i,i,-1.6,/,/,/,/,
Cc1ccccc1-n1c(=O)c2ccccc2n(CC(=O)NCc2ccco2)c1=O,-9.7,i,i,i,i,-0.33,/,/,/,/,
S=C(NCc1ccccc1)Nc1ccc(Cl)cc1,-5.7,i,i,i,i,-0.44,/,/,/,/,
Cc1cc(C)cc(NC(=O)CSc2nc3ccccc3nc2N2CCCCC2)c1,-9.4,i,i,i,6*,0.35,68.5*,0.463,92.0%*,86.0%*,
CC(=O)Nc1nc(-c2cccs2)cs1,-6.7,i,i,i,i,-0.01,/,/,/,/,
CC(Oc1cccc(Cl)c1)C(=O)Nc1cc(S(=O)(=O)N2CCCCC2)ccc1N1CCOCC1 (stereo unspecified),-13.2,i,i,i,9*,2.09,69.0*,0.392,94.0%*,95.0%*,
O=C(c1cc(-c2ccc(Cl)cc2)n(-c2cc(Cl)ccc2Cl)n1)N1CCOCC1,-7.2,i,i,i,7*,-0.18,61.5*,0.477,81.3%*,86.0%*,
CCCCSc1ccc2nc(-c3ccc(C#N)cc3)cn2c1,-12.8,i,i,i,7*,0.3,104.5*,0.561,66.7%*,92.5%*,KCNQ1 APC inh=+
CC(Cl)C(=O)N1c2ccccc2CCc2ccccc21 (stereo unspecified),-10.3,i,i,i,i,-1.62,/,/,/,/,
CC(C)(C)OC(=O)CN1C(=O)C(Sc2n[nH]c(-c3ccccc3)n2)CCc2ccccc21 (stereo unspecified),-8.6,i,i,i,i,-0.03,/,/,/,/,
CCn1nc(NS(=O)(=O)c2ccccc2[N+](=O)[O-])c2cc3cccc(C)c3nc21,-16.5,i,i,i,i,2.15,/,/,/,/,
CCOC(=O)C1CCCN(C(=O)c2ccc(C)cc2O)C1 (stereo unspecified),-15.0,i,i,i,i,-0.43,/,/,/,/,
Cc1csc2ncnc(N3CCN(C(=S)Nc4ccc(C(F)(F)F)cc4)CC3)c12,-6.5,i,i,i,10*,-1.29,112.0*,0.471,74.0%*,93.5%*,KCNQ1 APC inh=i
O=C(NC1CCCCC1)N1CCSC1=Nc1ccccc1,-20.2,i,i,i,10*,1.28,103.0*,0.41,109.7%*,111.0%*,KCNQ1 APC inh=i
F[B-](F)(F)COCc1ccccc1Br,/,i,/,/,/,/,/,/,/,/,
Cc1nnsc1SCCNC(=O)Nc1ccc(Cl)cc1,-9.6,i,i,i,7*,0.34,67.0*,0.519,i,35.5%*,
O=C(Nc1ccc(OCC(=O)N2CCOCC2)cc1)c1ccccc1F,-5.5,i,i,i,i,-1.53,/,/,/,/,
Cc1cc2c(NC(=O)Nc3ccc(C(C)(C)C)cc3)cccc2nn1,-18.7,i,i,i,7*,1.85,118.5*,0.451,81.0%*,68.0%*,KCNQ1 APC inh=i
N#Cc1nc(COc2ccc(F)cc2)oc1N1CCC(Cc2ccccc2)CC1,-10.6,i,i,i,i,0.05,/,/,/,/,
CC(C)Cn1c(=O)c(C(=O)Nc2ccccc2S(N)(=O)=O)c(O)c2ccccc21,-9.4,i,i,i,8*,-0.34,117.5*,0.41,63.3%*,148.0%*,
Oc1ccccc1N=Nc1ccccc1O,-11.9,i,i,i,13*,-0.03,61.5*,0.505,i,i,
SMILES,hERG protect,KCNK3 inh,KCNQ1 act,KCNK9 block,KCNQ1 block,Kir21 block,KCNQ1 block val,CHO KCNQ1 ctr,KCNQ2 spec,KCNQ1-KCNE1 inh,others
COc1ccc(C(=O)c2ccc(CC#N)s2)cc1,-5.4,i,i,i,i,0.51,/,/,/,/,
CN(C)C1=NC[C@H](Cc2ccccc2)N1CC1CCC(C(C)(C)C)CC1 (stereo partly specified),-6.6,i,i,i,7*,-2.02,97.5*,0.432,111.3%*,69.5%*,
CC(C)(C)c1csc(NC(=O)c2ccccc2O)n1,-11.7,i,i,i,9*,2.36,65.0*,0.547,i,i,
O=C(Nc1ccccc1F)Nc1cccc2ccc(O)cc12,-10.1,i,i,i,9*,2.34,80.5*,0.541,64.3%*,i,
O=[N+]([O-])c1ccccc1S(=O)(=O)Nc1ccc2c(c1)OCCO2,-2.6,i,i,i,i,-0.6,/,/,/,/,
CC(C)(Cc1ccc(O)cc1)NC(=O)SCc1ccccc1,-10.3,i,i,i,7*,-1.05,50.0*,0.504,i,78.5%*,
O=C(Cn1cnc2sc3c(c2c1=O)CCCC3)NCC(=O)Nc1c(F)cc(F)cc1Br,-6.1,i,i,i,i,1.39,/,/,/,/,
CCOc1ccc(NC(=O)COc2ccc(C(=O)NCC3CCCO3)cc2OC)cc1 (stereo unspecified),/,i,/,/,/,/,/,/,/,/,
COc1ccc(-c2nc(NC(=O)c3cc(C(C)(C)C)nn3C)sc2C)cc1,-12.6,i,i,i,16*,1.05,128.5*,0.414,88.7%*,126.0%*,KCNQ1 APC inh=i
CCN(CC)S(=O)(=O)c1ccc2oc(C(=O)NCC3COc4ccccc4O3)c(C)c2c1 (stereo unspecified),-14.7,i,i,i,8*,0.48,96.5*,0.44,81.3%*,127.5%*,KCNQ1 APC inh=i
CCCN=C1N/C(=C\c2ccco2)C(=O)N1c1ccccc1,-4.5,i,i,i,i,-0.34,/,/,/,/,
COc1ccccc1C(=O)NCCC(=O)NCC1CCCCC1,/,i,/,/,/,/,/,/,/,/,
O=C(COC(=O)c1ccc2c(c1)OCCO2)NCCc1ccccc1,/,i,/,/,/,/,/,/,/,/,
CC(C)[C@H](NC(=O)C1CC(=O)N(c2ccc3c(c2)OCCO3)C1)C(=O)NC1CCCC1 (stereo partly specified),-8.4,i,i,i,i,-0.53,/,/,/,/,
